The record followed here is ChEMBL document CHEMBL1151729 (J Med Chem, 2008).

The source made the active and inactive calls. The rule behind the calls is not given here. Where only a bound is given, the exact number is not on record here.

For assay [1], the system named is PC-3. The assay is described as follows: Antimigratory effect in human PC-3 cells assessed as cell motility at 100 nM after 24 hrs relative to control. In kind it is functional, cell-based. Summed up: (§1)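 Cell motility of human A549 non-small-cell lung and PC-3 hormone-refractory prostate cancer cells measured by computer-assisted phase-contrast quantitative videomicroscopy over 12 h and 24 h with inhibitor at 1, 10 or 100 nM. Motility calculated in µm per hour and expressed as % of untreated control (100%). Triplicate experiments, mean ± SEM, Mann-Whitney test versus control.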

For assay [2], the system named is A549. Put plainly: Antimigratory effect in human A549 cells assessed as cell motility at 10 nM after 24 hrs relative to control. In kind it is functional, cell-based. In a few lines: as §1
The target of assay [3] is Galectin-3 (Homo sapiens, UniProt P17931). Put plainly: Binding affinity to galectin 3 at 20 degC by fluorescence polarization assay.
Chain of Galectin-3 (P17931 whole entry): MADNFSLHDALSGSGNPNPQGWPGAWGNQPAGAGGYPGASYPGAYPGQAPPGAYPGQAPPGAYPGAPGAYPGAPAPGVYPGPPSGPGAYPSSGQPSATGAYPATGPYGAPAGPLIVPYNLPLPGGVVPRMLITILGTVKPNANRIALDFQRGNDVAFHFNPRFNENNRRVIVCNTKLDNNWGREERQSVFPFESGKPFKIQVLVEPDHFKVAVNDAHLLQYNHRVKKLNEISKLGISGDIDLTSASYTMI
Assay [4] deals with T1, Galectin-8 (Homo sapiens, UniProt O00214).
T1 sequence (O00214 whole entry): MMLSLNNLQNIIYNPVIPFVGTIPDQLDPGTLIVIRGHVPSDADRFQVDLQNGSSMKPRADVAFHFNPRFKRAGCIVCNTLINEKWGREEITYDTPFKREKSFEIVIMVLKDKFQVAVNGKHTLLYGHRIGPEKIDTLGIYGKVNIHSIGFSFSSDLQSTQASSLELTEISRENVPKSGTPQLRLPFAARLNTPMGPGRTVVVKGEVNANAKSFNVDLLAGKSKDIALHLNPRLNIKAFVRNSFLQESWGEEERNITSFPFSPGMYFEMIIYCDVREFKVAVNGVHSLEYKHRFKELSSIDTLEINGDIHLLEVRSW
The assay is described as follows: (§2) Binding affinity to galectin 8N terminal domain at 20 degC by fluorescence polarization assay.

Assay [5] deals with Galectin-9 (Homo sapiens, UniProt O00182). The assay is described as follows: Binding affinity to galectin 9N terminal domain at 0 degC by fluorescence polarization assay.
Chain of Galectin-9 (O00182 whole entry, the tested form may be a part): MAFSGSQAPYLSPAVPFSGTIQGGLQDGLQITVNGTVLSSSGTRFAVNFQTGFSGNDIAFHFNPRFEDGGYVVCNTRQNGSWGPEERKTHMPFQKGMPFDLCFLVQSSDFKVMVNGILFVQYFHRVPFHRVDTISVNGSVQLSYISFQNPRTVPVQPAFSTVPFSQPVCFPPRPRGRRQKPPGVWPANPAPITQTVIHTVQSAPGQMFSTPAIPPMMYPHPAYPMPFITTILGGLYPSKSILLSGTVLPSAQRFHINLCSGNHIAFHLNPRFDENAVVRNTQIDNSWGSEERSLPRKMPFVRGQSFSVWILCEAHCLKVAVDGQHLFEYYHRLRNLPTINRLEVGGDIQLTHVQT
The target in assay [6] is Galectin-7 (Homo sapiens, UniProt P47929). The assay is described as follows: Binding affinity to galectin 7 at 0 degC by fluorescence polarization assay.
Chain of Galectin-7 (P47929 whole entry): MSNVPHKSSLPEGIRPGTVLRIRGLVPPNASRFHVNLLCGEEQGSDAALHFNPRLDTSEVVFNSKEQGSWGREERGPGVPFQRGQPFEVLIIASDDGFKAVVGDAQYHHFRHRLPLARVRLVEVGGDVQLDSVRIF
Assay [7] deals with T2, Galectin-1 (Homo sapiens, UniProt P09382). The assay is described as follows: Binding affinity to galectin 1 at 20 degC by fluorescence polarization assay.
T2 sequence (P09382 whole entry): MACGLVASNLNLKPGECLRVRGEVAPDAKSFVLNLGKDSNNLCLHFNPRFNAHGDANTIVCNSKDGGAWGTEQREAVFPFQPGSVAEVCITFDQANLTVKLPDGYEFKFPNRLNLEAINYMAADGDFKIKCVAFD
Assay [8] has as its target T3, Galectin-8 (Homo sapiens) (UniProt O00214).
T3 sequence (whole entry): T1 sequence (O00214 whole entry)
The description is as §2.

For assay [9], the target named is T2, Galectin-1. The assay is described as follows: Binding affinity to galectin 1 at 0 degC by fluorescence polarization assay.
Assay [10] deals with A549. Put plainly: Antimigratory effect in human A549 cells assessed as cell motility at 100 nM after 24 hrs relative to control. In kind it is functional, cell-based. Summed up:
as §1

The subject of assay [11] is PC-3. The assay is described as follows: Antimigratory effect in human PC-3 cells assessed as cell motility at 1 nM after 24 hrs relative to control. In kind it is functional, cell-based. In a few lines: as §1

On to `COc1cccc(C(=O)O[C@H]2[C@@H](O)[C@@H](CO)O[C@@H](S[C@@H]3O[C@H](CO)[C@H](O)[C@H](OC(=O)c4cccc(OC)c4)[C@H]3O)[C@@H]2O)c1`, for which the result in assay [1] and in assay [2] was Active. The Kd in assay [3] is 0.69 µM; in [4], 42 µM; in [5], 1.4 µM; in assay [6], 22 µM; in assay [7] it was 4.4 µM.
As for `CO[C@@H]1O[C@H](CO)[C@@H](O[C@@H]2O[C@H](CO)[C@H](O)[C@H](NC(=O)c3cccc4ccccc34)[C@H]2O)[C@H](O)[C@H]1NC(C)=O`, the Kd is 4.4 µM in [3], above 100 µM in assay [5], 7.6 µM in assay [6] and 25 µM in [9]. Further, in assay [8], the result was Active.
On to `O=C(N[C@H]1[C@@H](O)[C@@H](CO)O[C@@H](S[C@@H]2O[C@H](CO)[C@H](O)[C@H](NC(=O)c3ccc4ccccc4c3)[C@H]2O)[C@@H]1O)c1ccc2ccccc2c1`, for which the Kd in [3] is 0.16 µM; in [4], above 100 µM; in assay [5], 0.73 µM; in assay [6], 1.7 µM; in assay [9], 9.6 µM.
Take `CC(=O)N[C@@H]1[C@@H](O)[C@H](O[C@@H]2O[C@H](CO)[C@H](O)[C@H](O)[C@H]2O)[C@@H](CO)O[C@H]1O`: the Kd in assay [3] stood at 59 µM; in assay [4], 1000 µM; in assay [5], 490 µM; in assay [6], 550 µM.
For the compound `O=C(N[C@H]1[C@@H](O)[C@@H](CO)O[C@@H](S[C@@H]2O[C@H](CO)[C@H](O)[C@H](NC(=O)c3ccccc3)[C@H]2O)[C@@H]1O)c1ccccc1`, in assay [8], the outcome was Active. Moreover, the Kd is 7 µM in assay [5], 4.3 µM in assay [6] and 35 µM in assay [9].
`CO[C@@H]1O[C@H](CO)[C@@H](O[C@@H]2O[C@H](CO)[C@H](O)[C@H](O)[C@H]2O)[C@H](O)[C@H]1OC(=O)c1cccc2ccccc12`: the Kd in assay [3] stood at 2.5 µM; in assay [4], 530 µM; in assay [5], 1.6 µM; in assay [6], 54 µM; in assay [9], 14 µM.
`O=C(O[C@H]1[C@@H](O)[C@@H](CO)O[C@@H](S[C@@H]2O[C@H](CO)[C@H](O)[C@H](OC(=O)c3cccc4ccccc34)[C@H]2O)[C@@H]1O)c1cccc2ccccc12`: the outcome in assay [10] and in assay [11] was Active. The Kd in [3] was 3.8 µM; in assay [4] it was 24 µM; in assay [5] it was 8.3 µM; in [6], 24 µM; in assay [7] it was 16.8 µM.
Turning to `O=C(O[C@H]1[C@@H](O)[C@@H](CO)O[C@@H](S[C@@H]2O[C@H](CO)[C@H](O)[C@H](OC(=O)c3ccc4ccccc4c3)[C@H]2O)[C@@H]1O)c1ccc2ccccc2c1`, the Kd was found to be 10.7 µM in assay [3]; 100 µM in [4]; 2.8 µM in assay [5]; 48 µM in assay [6]; 14.7 µM in assay [7].
The corresponding values for `O=C(O[C@H]1[C@@H](O)[C@@H](CO)O[C@@H](S[C@@H]2O[C@H](CO)[C@H](O)[C@H](OC(=O)c3ccccc3)[C@H]2O)[C@@H]1O)c1ccccc1` are 1.6 µM, 104 µM, 2.2 µM, 22 µM and 6.4 µM.
As to `Cc1ccc(C(=O)O[C@H]2[C@@H](O)[C@@H](CO)O[C@@H](S[C@@H]3O[C@H](CO)[C@H](O)[C@H](OC(=O)c4ccc(C)cc4)[C@H]3O)[C@@H]2O)cc1`, the Kd in [3] came out at 3.6 µM; in assay [4], 135 µM; in assay [5], 15 µM; in [6], 190 µM; in assay [7] it was 10.3 µM.
For `COc1cccc(C(=O)N[C@H]2[C@@H](O)[C@@H](CO)O[C@@H](S[C@@H]3O[C@H](CO)[C@H](O)[C@H](NC(=O)c4cccc(OC)c4)[C@H]3O)[C@@H]2O)c1`, the dissociation constant (Kd) in assay [4] was 100 µM; in assay [5], 1.8 µM; in assay [6] it was 2.1 µM; in assay [9] it was 2 µM.
